In ChEMBL document CHEMBL1759910, “Imidazopyridine CB2 agonists: optimization of CB2/CB1 selectivity and implications for in vivo analgesic efficacy” (Bioorg Med Chem Lett, 2011):
The source made the active and inactive calls.

Legend:
Cannabinoid receptor 2 [1] = target: T1, Cannabinoid receptor 2 (Homo sapiens, UniProt P34972); experiment: Agonist activity at human CB2 receptor expressed in CHO-K1 cells assessed as inhibition of forskolin-stimulated cAMP level relative to control; format: functional, cell-based
T1 sequence (P34972 whole entry): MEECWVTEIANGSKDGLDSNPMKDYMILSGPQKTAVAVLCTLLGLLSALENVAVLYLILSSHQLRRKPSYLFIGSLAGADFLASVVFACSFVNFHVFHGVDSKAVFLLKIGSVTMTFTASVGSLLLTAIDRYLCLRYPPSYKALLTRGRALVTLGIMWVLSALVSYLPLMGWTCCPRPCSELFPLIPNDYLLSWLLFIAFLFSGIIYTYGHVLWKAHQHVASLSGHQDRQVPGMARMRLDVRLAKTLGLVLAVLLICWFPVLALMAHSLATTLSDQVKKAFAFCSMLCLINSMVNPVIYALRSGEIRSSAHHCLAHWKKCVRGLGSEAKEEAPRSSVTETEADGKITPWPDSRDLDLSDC
Method in brief: (§1)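 Receptor (human or rat CB1 or CB2) expressed in CHO-K1 cells, 1000 cells per well, added to compound and incubated at room temperature for 15 min. Read-out is IC50 with Emax.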

[2] = Plasma protein binding in rat assessed as fraction unbound; format: ADME, cell-free
Method in brief: (§2)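 Free fraction in rat plasma measured by ultrafiltration or equilibrium dialysis after incubation with rat plasma.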

Cannabinoid receptor 2 [3] = target: T1, Cannabinoid receptor 2; experiment: Agonist activity at human CB2 receptor expressed in CHO-K1 cells assessed as inhibition of forskolin-stimulated cAMP level; format: functional, cell-based; method in brief: as §1
Cannabinoid receptor 1 [4] = target: T2, Cannabinoid receptor 1 (Homo sapiens, UniProt P21554); experiment: Agonist activity at human CB1 receptor expressed in CHO-K1 cells assessed as inhibition of forskolin-stimulated cAMP level; format: functional, cell-based; method in brief: as §1
T2 sequence (P21554 whole entry): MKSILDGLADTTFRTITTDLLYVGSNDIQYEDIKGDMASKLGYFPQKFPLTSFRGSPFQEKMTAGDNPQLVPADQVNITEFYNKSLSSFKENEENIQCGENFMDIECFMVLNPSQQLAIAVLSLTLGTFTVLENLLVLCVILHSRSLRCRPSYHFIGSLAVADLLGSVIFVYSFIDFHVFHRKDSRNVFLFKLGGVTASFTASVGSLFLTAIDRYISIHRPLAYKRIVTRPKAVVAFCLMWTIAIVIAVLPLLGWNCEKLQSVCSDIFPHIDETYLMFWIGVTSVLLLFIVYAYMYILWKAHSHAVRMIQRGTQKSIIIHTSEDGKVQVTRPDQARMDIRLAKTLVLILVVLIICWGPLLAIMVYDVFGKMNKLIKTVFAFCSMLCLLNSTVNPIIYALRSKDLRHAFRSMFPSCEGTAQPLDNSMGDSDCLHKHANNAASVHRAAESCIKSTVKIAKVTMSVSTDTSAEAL

Cannabinoid receptor 1 [5] = target: T2, Cannabinoid receptor 1; experiment: Agonist activity at human CB1 receptor expressed in CHO-K1 cells assessed as inhibition of forskolin-stimulated cAMP level relative to control; format: functional, cell-based; method in brief: as §1
Cannabinoid receptor 2 [6] = target: T1, Cannabinoid receptor 2; experiment: Binding affinity to human CB2 receptor
Cannabinoid receptor 1 [7] = target: T2, Cannabinoid receptor 1; experiment: Binding affinity to human CB1 receptor
[8] = Drug level in cerebrospinal fluid of Lewis rat complete Freund's adjuvant-induced hyperalgesia model at 100 mg/kg, po and sc at 60 mins; format: ADME, organism-based; set-up: dose 100 mg/kg, route oral; conditions: read-out: Drug uptake
Method in brief: (§3)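 Rats with CFA-induced hyperalgesia dosed orally or subcutaneously at 100 mpk. Naproxen 20 mg/kg and vehicle served as controls. Paw withdrawal threshold read at baseline, after CFA, and post-dose (30, 60 or 120 min). Plasma, brain and CSF drug levels measured at the 60 or 120 min post-dose timepoint.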

Rattus norvegicus [9] = experiment: Neurotoxicity in rat assessed as impairment of motor co-ordination at 100 mg/kg, po by rotarod method; format: toxicity, organism-based; set-up: dose 100 mg/kg, route oral; conditions: in vivo
Cannabinoid receptor 2 [10] = target: T3, Cannabinoid receptor 2 (Rattus norvegicus, UniProt Q9QZN9); experiment: Agonist activity at rat CB2 receptor expressed in CHO-K1 cells assessed as inhibition of forskolin-stimulated cAMP level; format: functional, cell-based; method in brief: as §1
T3 sequence (Q9QZN9 whole entry): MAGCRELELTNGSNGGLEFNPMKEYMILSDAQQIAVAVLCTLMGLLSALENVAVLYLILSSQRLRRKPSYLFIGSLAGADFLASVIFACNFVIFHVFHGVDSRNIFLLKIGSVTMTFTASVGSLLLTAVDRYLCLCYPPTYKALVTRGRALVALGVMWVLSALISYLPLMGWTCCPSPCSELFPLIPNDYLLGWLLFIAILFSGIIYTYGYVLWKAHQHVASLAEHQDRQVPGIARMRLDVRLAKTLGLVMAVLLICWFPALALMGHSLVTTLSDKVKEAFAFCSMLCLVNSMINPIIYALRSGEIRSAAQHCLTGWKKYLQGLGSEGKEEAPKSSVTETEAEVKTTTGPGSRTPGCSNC

[11] = Plasma protein binding in rat; format: ADME, cell-free; conditions: read-out: PPB (converted); method in brief: as §2
[12] = Drug level in brain of Lewis rat complete Freund's adjuvant-induced hyperalgesia at 100 mg/kg, po and sc at 60 mins; format: ADME, organism-based; set-up: dose 100 mg/kg, route oral; conditions: read-out: Drug uptake; method in brief: as §3
Rattus norvegicus [13] = experiment: Analgesic activity in Lewis rat complete Freund's adjuvant-induced hyperalgesia model assessed as reversal in paw withdrawal threshold at 100 mg/kg, po and sc; format: functional, organism-based; set-up: dose 100 mg/kg; method in brief: as §3
[14] = target: Cannabinoid receptor 1 (Rattus norvegicus) (UniProt P20272); experiment: Agonist activity at rat CB1 receptor expressed in CHO-K1 cells assessed as inhibition of forskolin-stimulated cAMP level relative to control; format: functional, cell-based; method in brief: as §1
Sequence of Cannabinoid receptor 1 (Rattus norvegicus) (P20272 whole entry): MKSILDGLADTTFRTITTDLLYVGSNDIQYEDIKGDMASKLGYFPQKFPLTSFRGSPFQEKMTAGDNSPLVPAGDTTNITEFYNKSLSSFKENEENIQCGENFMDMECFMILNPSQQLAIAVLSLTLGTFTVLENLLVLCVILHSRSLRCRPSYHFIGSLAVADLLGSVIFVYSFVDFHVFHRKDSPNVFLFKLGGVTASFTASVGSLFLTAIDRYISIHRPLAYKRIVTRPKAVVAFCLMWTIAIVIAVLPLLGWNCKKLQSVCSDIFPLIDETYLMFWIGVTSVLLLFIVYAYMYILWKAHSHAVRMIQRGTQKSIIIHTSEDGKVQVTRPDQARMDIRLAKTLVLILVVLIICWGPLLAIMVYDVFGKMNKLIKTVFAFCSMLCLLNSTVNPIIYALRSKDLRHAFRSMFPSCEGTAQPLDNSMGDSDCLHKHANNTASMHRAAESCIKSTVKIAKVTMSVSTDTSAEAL

Cannabinoid receptor 1 [15] = target: Cannabinoid receptor 1 (Rattus norvegicus, UniProt P20272); experiment: Agonist activity at rat CB1 receptor expressed in CHO-K1 cells assessed as inhibition of forskolin-stimulated cAMP level; format: functional, cell-based; method in brief: as §1
Sequence of Cannabinoid receptor 1 (Rattus norvegicus, UniProt P20272) (P20272 whole entry): as above

[16] = target: T4, Cannabinoid receptor 2 (Rattus norvegicus) (UniProt Q9QZN9); experiment: Agonist activity at rat CB2 receptor expressed in CHO-K1 cells assessed as inhibition of forskolin-stimulated cAMP level relative to control; format: functional, cell-based; method in brief: as §1
T4 sequence (whole entry): T3 sequence (Q9QZN9 whole entry)

[17] = Plasma concentration in Lewis rat complete Freund's adjuvant-induced hyperalgesia model at 100 mg/kg, po and sc at 60 mins; format: ADME, organism-based; set-up: dose 100 mg/kg, route oral; method in brief: as §3
[18] = Drug level in cerebrospinal fluid of Lewis rat complete Freund's adjuvant-induced hyperalgesia model at 100 mg/kg, po and sc at 120 mins; format: ADME, organism-based; set-up: dose 100 mg/kg, route oral; conditions: read-out: Drug uptake; method in brief: as §3
[19] = Plasma concentration in Lewis rat complete Freund's adjuvant-induced hyperalgesia model at 100 mg/kg, po and sc at 120 mins; format: ADME, organism-based; set-up: dose 100 mg/kg, route oral; method in brief: as §3
[20] = Drug level in brain of Lewis rat complete Freund's adjuvant-induced hyperalgesia model at 100 mg/kg, po and sc at 120 mins; format: ADME, organism-based; set-up: dose 100 mg/kg, route oral; conditions: read-out: Drug uptake; method in brief: as §3

SMILES | Emax (Cannabinoid receptor 2 [1]) | fraction unbound [2] | IC50 (Cannabinoid receptor 2 [3]) | IC50 (Cannabinoid receptor 1 [4]) | Emax (Cannabinoid receptor 1 [5]) | further results
O=C(NC(C1CC1)C1CC1)c1nc(C2CC2)n2ccccc12 | 99% | 0.03 | 7 nM | > 17000 nM |  | 
O=C(Nc1cccc(C(F)(F)F)n1)c1nc(CN2CCC(F)(F)CC2)c2ccccn12 | 98% |  | 1.7 nM | 347 nM | 100% | 
O=C(NC(c1ccncc1)c1ccc(F)cc1)c1nc(N2CCC(F)(F)C2)c2cnccn12 (stereo not given) | 96% | 0.03 | 92 nM | > 17000 nM |  | 
O=C(NC(c1cccnc1)C(F)(F)F)c1nc(N2CCOCC2)c2cnccn12 (stereo not given) | 98% | 0.25 | 69 nM | > 17000 nM |  | 
C[C@@H](NC(=O)c1nc(N2CCC(F)(F)CC2)c2cnccn12)C(C)(C)C | 99% | 0.06 | 36 nM | > 17000 nM |  | 
O=C(N[C@H](c1ccccn1)C(F)(F)F)c1nc(N2CCOCC2)c2cnccn12 | 94% | 0.18 | 139 nM | > 17000 nM |  | 
O=C(NCC1(CO)CCCC1)c1nc(CN2CCC(F)(F)CC2)n2ccccc12 | 88% |  | 3 nM | 68 nM | 99% | 
CC(C)(C)CNC(=O)c1nc(C2CC2)n2ccccc12 | 97% | 0.05 | 21 nM | > 17000 nM |  | 
O=C(c1cccc(Cl)c1Cl)c1nc(CN2CCC(F)(F)CC2)c2ccccn12 | 110% |  | 0.3 nM | 90 nM | 101% | 
O=C(c1cccc(F)c1C(F)(F)F)c1nc(CN2CCOCC2)c2ccccn12 | 98% | 0.03 | 0.7 nM | 2230 nM | 97% | 
O=C(N[C@H](c1ccccn1)C(F)(F)F)c1nc(N2CCOCC2)n2ccccc12 | 97% | 0.1 | 21 nM | 705 nM | 55% | 
COc1ccc2c(c1)c(CCN1CCOCC1)c(C)n2C(=O)c1cccc(Cl)c1Cl |  |  |  |  |  | Ki (Cannabinoid receptor 2 [6]): 10 nM; Ki (Cannabinoid receptor 1 [7]): 2000 nM
O=C(Nc1cccc(C(F)(F)F)n1)c1nc(CN2CCS(=O)(=O)CC2)c2ccccn12 | 80% | 0.11 | 44 nM | 12700 nM | 54% | 
O=C(c1cccc(Cl)c1Cl)c1nc(CN2CCOCC2)c2ccccn12 | 94% | 0.24 | 5 nM | 2560 nM | 66% | concentration at 1 h [8]: 110 nM; Activity (Rattus norvegicus [9]): Toxic; IC50 (Cannabinoid receptor 2 [10]): 11 nM; fraction unbound [11]: 0.24; concentration at 1 h [12]: 5400 nM; Activity (Rattus norvegicus [13]): Dose-dependent effect; Emax [14]: 104%; IC50 (Cannabinoid receptor 1 [15]): 1070 nM; Emax [16]: 87%; concentration at 1 h [17]: 4500 nM
O=C(NCC1(CO)CCCC1)c1nc(N2CCOCC2)n2ccccc12 | 99% | 0.16 | 33 nM | > 17000 nM |  | IC50 (Cannabinoid receptor 2 [10]): 58 nM; fraction unbound [11]: 0.16; concentration at 2 h [18]: 300 nM; Activity (Rattus norvegicus [13]): inactive; concentration at 2 h [19]: 4300 nM; IC50 (Cannabinoid receptor 1 [15]): > 17000 nM; Emax [16]: 87%; concentration at 2 h [20]: 1300 nM
